In brackets after ≈: the same amount, converted by molar mass. Activity calls are given as the source filed them. The calls are words filed in the database; no cut-off is given here.
What was measured:
[1] = target: T1, N-acetyltransferase Eis (Mycobacterium tuberculosis (strain ATCC 25618 / H37Rv), UniProt P9WFK7); assay: Inhibition of Mycobacterium tuberculosis Eis assessed as Eis-mediated kanamycin acetylation preincubated for 10 mins followed by substrate addition and measured for 2 to 5 mins using acetyl-CoA as substrate in presence of kanamycin by UV-Vis spectroscopy analysis
T1 sequence (P9WFK7 whole entry): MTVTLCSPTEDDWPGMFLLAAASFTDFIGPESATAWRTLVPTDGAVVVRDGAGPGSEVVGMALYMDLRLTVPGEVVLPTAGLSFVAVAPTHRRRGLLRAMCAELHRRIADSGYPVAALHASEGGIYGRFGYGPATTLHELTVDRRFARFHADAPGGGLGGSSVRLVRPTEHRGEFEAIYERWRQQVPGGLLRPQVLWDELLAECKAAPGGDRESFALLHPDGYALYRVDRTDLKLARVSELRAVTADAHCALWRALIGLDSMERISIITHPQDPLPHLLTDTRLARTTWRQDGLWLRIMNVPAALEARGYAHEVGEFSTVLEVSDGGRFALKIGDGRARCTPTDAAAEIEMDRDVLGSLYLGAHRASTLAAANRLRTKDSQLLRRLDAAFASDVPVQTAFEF
Summary of the method: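 Recombinant Eis (1 µM) mixed with KAN (400 µM) in 50 mM Tris-HCl pH 8.0 and preincubated 10 min with 5-fold serially diluted inhibitor (10% DMSO in buffer). Reaction started with AcCoA and DTNB (2 mM each, as added). Absorbance read every 30 s for 20 min. Initial rates (first 2-5 min) fitted to Hill plot for IC50. At least triplicate.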

[2] = tested on: Mycobacterium tuberculosis; assay: Potentiation of kanamycin-induced antibacterial activity against Mycobacterium tuberculosis H37Rv assessed as kanamycin MIC incubated for 1 day followed by kanamycin addition for 6 days and by Alamar blue assay; type: functional; conditions: 168 h, time 7 day
Summary of the method: (§1)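 Mtb in 7H9 + 10% ADC, 0.05% Tween 80, 0.4% glycerol at 37 °C. Inoculum adjusted to OD600 0.2, diluted 1:25. Cells preincubated 24 h at 37 °C with compound (100 µL of 200 µM solution). KAN then added: H37Rv at 2.5 and 1.25 µg/mL; K204 at 10, 5, 2.5, 1.25 µg/mL. Incubated 6 days, AlamarBlue added, colour read at 24 and 48 h. MIC = lowest KAN with no colour change. At least twice in duplicate.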

[3] = tested on: Mycobacterium tuberculosis; assay: Potentiation of kanamycin-induced antibacterial activity against Mycobacterium tuberculosis K204 assessed as kanamycin MIC incubated for 1 day followed by kanamycin addition for 6 days and by Alamar blue assay; type: functional; conditions: K204, 168 h, time 7 day; summary of the method: as §1
[4] = tested on: Mycolicibacterium smegmatis; assay: Antibacterial activity against Mycobacterium smegmatis mc2 155 assessed as inhibition of bacterial growth incubated upto 3 weeks hrs by resazurin dye based double-dilution method; type: functional; conditions: mc2 155, 504 h
Summary of the method: (§2)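 Double-dilution broth MIC. Media: M. smegmatis, Mueller-Hinton; M. abscessus, 7H9 + 0.05% Tween80 + 0.4% glycerol; mc²6230, 7H9 + 0.05% tyloxapol, 0.5% glycerol, 10% OADC, 0.2% casamino acids, 24 µg/mL pantothenate; other mycobacteria, 7H9 + 0.05% Tween80, 0.4% glycerol, 10% ADC. Inoculum from agar set to 0.5 McFarland, then diluted 1:100.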

[5] = tested on: Mycobacteroides abscessus; assay: Antibacterial activity against Mycobacterium abscessus ATCC 19977 assessed as inhibition of bacterial growth incubated upto 3 weeks hrs by resazurin dye based double-dilution method; type: functional; conditions: ATCC 19977, 504 h; summary of the method: as §2
[6] = tested on: Mycobacterium intracellulare; assay: Antibacterial activity against Mycobacterium intracellulare ATCC 13950 assessed as inhibition of bacterial growth incubated upto 3 weeks hrs by resazurin dye based double-dilution method; type: functional; conditions: ATCC 13950, 504 h; summary of the method: as §2
[7] = tested on: Mycobacterium avium; assay: Antibacterial activity against Mycobacterium avium ATCC 25921 assessed as inhibition of bacterial growth incubated upto 3 weeks hrs by resazurin dye based double-dilution method; type: functional; conditions: ATCC 25921, 504 h; summary of the method: as §2
[8] = tested on: Mycobacterium tuberculosis; assay: Antibacterial activity against Mycobacterium tuberculosis H37Ra ATCC NRS22 assessed as inhibition of bacterial growth incubated upto 3 weeks hrs by resazurin dye based double-dilution method; type: functional; conditions: H37Ra ATCC NRS22, 504 h; summary of the method: as §2
[9] = tested on: J774.A1; assay: Cytotoxicity against mouse J774.A1 cells assessed as reduction in cell viability at 100 uM incubated for 24 hrs by resazurin assay; type: toxicity, cell-based; conditions: j774.a1, 24 h
Summary of the method: (§3)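 Resazurin viability assay in DMEM + 10% FBS, 1% penicillin/streptomycin, 37 °C, 5% CO₂. Seeding: HEK-293 and J774A.1 at 1×10^4 cells/mL, A549 at 5×10^3 cells/mL. After 24 h, compounds added (0.78-200 μM, 0.5% DMSO final). Resazurin added 24 h later, read after 6 h. 1% Triton X as positive control. Quadruplicate.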

[10] = tested on: A549; assay: Cytotoxicity against human A549 cells assessed as reduction in cell viability at 100 uM incubated for 24 hrs by resazurin assay; type: toxicity, cell-based; conditions: a549, 24 h; summary of the method: as §3
[11] = tested on: Mycolicibacterium smegmatis; assay: Synergistic antibacterial activity against Mycobacterium smegmatis mc2 155 assessed as fold reduction in MIC value at 8 ug/ml in presence of spectinomycin by checkerboard assay; type: functional; conditions: dose 8 µg/ml
[12] = tested on: Mycolicibacterium smegmatis; assay: Synergistic antibacterial activity against Mycobacterium smegmatis mc2 155 assessed as fold reduction in MIC value at 8 ug/ml in presence of clarithromycin by checkerboard assay; type: functional; conditions: dose 8 µg/ml
[13] = tested on: Mycolicibacterium smegmatis; assay: Synergistic antibacterial activity against Mycobacterium smegmatis mc2 155 assessed as fold reduction in MIC value at 8 ug/ml in presence of clofazimine by checkerboard assay; type: functional, organism-based; conditions: dose 8.0 µg/ml
[14] = tested on: Mycobacteroides abscessus; assay: Synergistic antibacterial activity against Mycobacterium abscessus ATCC 19977 assessed as reduction in bacterial growth presence of spectinomycin by checkerboard assay; type: functional, organism-based
Summary of the method: (§4)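 Checkerboard in 96-well plates. Antibiotic two-fold serially diluted along columns, haloperidol derivative two-fold along rows. Bacteria prepared as for the MIC determination. MICs alone and in combination used to calculate FICI. At least duplicate independent trials.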

[15] = tested on: Mycobacteroides abscessus; assay: Synergistic antibacterial activity against Mycobacterium abscessus ATCC 19977 in presence of clarithromycin by checkerboard assay; type: functional, organism-based; summary of the method: as §4
[16] = tested on: Mycobacteroides abscessus; assay: Synergistic antibacterial activity against Mycobacterium abscessus ATCC 19977 in presence of clofazimine by checkerboard assay; type: functional, organism-based; summary of the method: as §4
[17] = tested on: Mycobacterium intracellulare; assay: Antibacterial activity against Mycobacterium intracellulare ATCC 13950 in presence of spectinomycin by checkerboard assay; type: functional, organism-based; summary of the method: as §4
[18] = tested on: Mycobacterium intracellulare; assay: Antibacterial activity against Mycobacterium intracellulare ATCC 13950 in presence of clarithromycin by checkerboard assay; type: functional, organism-based; summary of the method: as §4
[19] = tested on: Mycobacterium intracellulare; assay: Antibacterial activity against Mycobacterium intracellulare ATCC 13950 in presence of clofazimine by checkerboard assay; type: functional, organism-based; summary of the method: as §4
[20] = tested on: Mycobacterium avium; assay: Antibacterial activity against Mycobacterium avium ATCC 25921 in presence of spectinomycin by checkerboard assay; type: functional, organism-based; summary of the method: as §4
[21] = tested on: Mycobacterium avium; assay: Antibacterial activity against Mycobacterium avium ATCC 25921 in presence of clarithromycin by checkerboard assay; type: functional, organism-based; summary of the method: as §4
[22] = tested on: Mycobacterium avium; assay: Antibacterial activity against Mycobacterium avium ATCC 25921 in presence of clofazimine by checkerboard assay; type: functional, organism-based; summary of the method: as §4
[23] = tested on: Mycobacterium tuberculosis; assay: Synergistic antibacterial activity against Mycobacterium tuberculosis H37Ra ATCC NRS22 in presence of spectinomycin by checkerboard assay; type: functional, organism-based; summary of the method: as §4
[24] = tested on: HEK293; assay: Cytotoxicity against human HEK293 cells assessed as reduction in cell viability at 200 uM incubated for 24 hrs by resazurin assay; type: toxicity, cell-based; conditions: hek293, 24 h; summary of the method: as §3
[25] = tested on: A549; assay: Cytotoxicity against human A549 cells assessed as reduction in cell viability at 200 uM incubated for 24 hrs by resazurin assay; type: toxicity, cell-based; conditions: a549, 24 h; summary of the method: as §3
[26] = tested on: J774.A1; assay: Cytotoxicity against mouse J774.A1 cells assessed as reduction in cell viability at 50 uM incubated for 24 hrs by resazurin assay; type: toxicity, cell-based; conditions: j774.a1, 24 h; summary of the method: as §3
[27] = tested on: Mycobacterium tuberculosis; assay: Antibacterial activity against Mycobacterium tuberculosis H37Rv assessed as inhibition of bacterial growth at 100 uM incubated for 24 hrs by Alamar blue assay; type: functional, organism-based
[28] = tested on: Mycobacterium tuberculosis; assay: Antibacterial activity against Mycobacterium tuberculosis K204 assessed as inhibition of bacterial growth at 100 uM incubated for 24 hrs by Alamar blue assay; type: functional, organism-based
[29] = tested on: Escherichia coli; assay: Antibacterial activity against Escherichia coli MC1061 assessed as inhibition of bacterial growth incubated upto 3 weeks hrs by resazurin dye based double-dilution method; type: functional, organism-based
[30] = tested on: A549; assay: Cytotoxicity against human A549 cells assessed as reduction in cell viability at 25 uM incubated for 24 hrs by resazurin assay; type: toxicity, cell-based; conditions: a549, 24 h; summary of the method: as §3
[31] = tested on: HEK293; assay: Cytotoxicity against human HEK293 cells assessed as reduction in cell viability at 25 uM incubated for 24 hrs by resazurin assay; type: toxicity, cell-based; conditions: hek293, 24 h; summary of the method: as §3
[32] = tested on: J774.A1; assay: Cytotoxicity against mouse J774.A1 cells assessed as reduction in cell viability at 25 uM incubated for 24 hrs by resazurin assay; type: toxicity, cell-based; conditions: j774.a1, 24 h; summary of the method: as §3
[33] = Metabolic stability in human liver microsomes at 2 to 4 uM incubated for 30 mins by LC-MS/MS analysis; type: ADME, Microsome; conditions: dose 2-4 µM, read-out: Stability
[34] = Metabolic stability in mouse liver microsomes at 2 to 4 uM incubated for 30 mins by LC-MS/MS analysis; type: ADME, Microsome; conditions: dose 2-4 µM, read-out: Stability

## COc1ccc(C(=O)CCCN2CCC(O)(c3ccc(Cl)cc3)CC2)cc1
[1]
  IC50: 40 µM
[2]
  MIC: ≤ 1.25 µg/mL
[3]
  MIC: > 10 µg/mL
[4]
  MIC: > 62.5 µM
[5]
  MIC: > 62.5 µM
[6]
  MIC: > 62.5 µM
[7]
  MIC: > 62.5 µM
[8]
  MIC: 62.5 µM (≈ 24.2 µg/mL)
[9]
  Activity: Toxic
[10]
  Activity: 78%

## O=C(CCCN1CCC(O)(c2ccc(Cl)cc2)CC1)c1ccc(Cl)cc1 [CHLOROHALOPERIDOL]
[1]
  IC50: 5.1 µM
[4]
  MIC: > 62.5 µM
[5]
  MIC: > 62.5 µM
[6]
  MIC: > 62.5 µM
[7]
  MIC: 62.5 µM (≈ 24.5 µg/mL)
[8]
  MIC: 15.6 µM (≈ 6.12 µg/mL)
[11]
  fold change (FC): 16
[12]
  fold change (FC): 4
[13]
  Activity: Active
[14]
  Activity: Active
[15]
  Activity: Active
[16]
  Activity: Active
[17]
  Activity: Active
[18]
  Activity: Active
[19]
  Activity: Active
[20]
  Activity: Active
[21]
  Activity: Active
[22]
  Activity: Active
[23]
  Activity: Active
[24]
  Activity: Non-Toxic
[25]
  Activity: Non-Toxic
[26]
  Activity: Toxic

## CC(C)(C)c1ccc(C(=O)CCCN2CCC(O)(c3ccc(Br)cc3)CC2)cc1
[27]
  inhibition: Active
[1]
  IC50: > 200 µM
[28]
  inhibition: Active
[4]
  MIC: 15.6 µM (≈ 7.15 µg/mL)
[5]
  MIC: > 62.5 µM
[6]
  MIC: 7.8 µM (≈ 3.58 µg/mL)
[7]
  MIC: 7.8 µM (≈ 3.58 µg/mL)
[8]
  MIC: 3.9 µM (≈ 1.79 µg/mL)
[29]
  inhibition: Active
[11]
  fold change (FC): 16
[12]
  fold change (FC): 4
[30]
  Activity: Toxic
[31]
  Activity: Toxic
[32]
  Activity: Toxic
[33]
  remaining at 0.5 h: 56%
[34]
  remaining at 0.5 h: 58%

Reference: ChEMBL document CHEMBL5107950, “Structure-based design of haloperidol analogues as inhibitors of acetyltransferase Eis from Mycobacterium tuberculosis to overcome kanamycin resistance” (RSC Med Chem, 2021)
